The values that follow come from ChEMBL document CHEMBL1127290, “1-(2,5-Dimethoxy-4-(trifluoromethyl)phenyl)-2-aminopropane: a potent serotonin 5-HT2A/2C agonist” (J Med Chem, 1994).

The target in test [1] is 5-hydroxytryptamine receptor 2A (Mus musculus) (UniProt P35363). In words: Percent of maximum stimulation of phosphatidylinositol turnover at cloned 5-hydroxytryptamine 2A receptor in 3T3 cells. Format: functional, cell-based. The following applies: NIH3T3.
Test [2] has as its target T1, 5-hydroxytryptamine receptor 2C (Mus musculus) (UniProt P34968).
T1 sequence (whole entry): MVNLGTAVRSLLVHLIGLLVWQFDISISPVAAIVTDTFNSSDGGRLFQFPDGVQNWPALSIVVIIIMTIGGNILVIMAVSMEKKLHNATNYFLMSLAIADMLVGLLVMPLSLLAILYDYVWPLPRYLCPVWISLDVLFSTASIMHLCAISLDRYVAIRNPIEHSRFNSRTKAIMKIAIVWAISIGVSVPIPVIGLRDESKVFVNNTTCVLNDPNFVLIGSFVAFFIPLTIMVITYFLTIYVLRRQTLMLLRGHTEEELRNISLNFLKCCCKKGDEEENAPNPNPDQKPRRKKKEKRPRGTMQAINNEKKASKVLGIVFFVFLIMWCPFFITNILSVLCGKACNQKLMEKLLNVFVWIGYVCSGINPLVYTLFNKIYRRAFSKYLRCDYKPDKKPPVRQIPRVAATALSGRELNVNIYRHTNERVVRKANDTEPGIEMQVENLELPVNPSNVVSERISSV
Description: Percent of maximum stimulation of phosphatidylinositol turnover at cloned 5-hydroxytryptamine 2C receptor in A9 cells. The format is functional, cell-based. The essentials:
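A9 cells expressing cloned 5-HT2C receptor, labelled 18 h with 1 μCi/mL [3H]inositol in inositol-free DMEM with dialysed serum. Compounds given 60 min with 10 mM LiCl in Krebs bicarbonate buffer, then [3H]inositol monophosphate accumulation measured. Expressed as % of the 5-HT (10^-5 M) maximum minus control. Vmax by nonlinear regression. Triplicates in three experiments, mean ± SE.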

The structures appear in SMILES notation.

Sequence of 5-hydroxytryptamine receptor 2A (Mus musculus) (P35363 whole entry): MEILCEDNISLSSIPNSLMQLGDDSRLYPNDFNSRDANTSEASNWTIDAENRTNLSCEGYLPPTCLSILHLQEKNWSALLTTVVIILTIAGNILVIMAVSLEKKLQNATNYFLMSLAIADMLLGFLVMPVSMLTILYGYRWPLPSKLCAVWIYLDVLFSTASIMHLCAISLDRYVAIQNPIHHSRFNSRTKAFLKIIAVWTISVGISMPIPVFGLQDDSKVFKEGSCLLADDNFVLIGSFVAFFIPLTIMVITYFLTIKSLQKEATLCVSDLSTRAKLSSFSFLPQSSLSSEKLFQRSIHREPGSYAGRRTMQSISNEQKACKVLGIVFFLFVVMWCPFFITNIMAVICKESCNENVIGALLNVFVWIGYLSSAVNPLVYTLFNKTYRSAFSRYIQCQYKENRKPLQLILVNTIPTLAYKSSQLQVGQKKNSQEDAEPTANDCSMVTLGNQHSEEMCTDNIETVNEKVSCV

As to `COc1cc(C(F)(F)F)c(OC)cc1CC(C)N` (stereo unspecified), the K aff in test [1] worked out at 86 nM; in test [2] it was 43 nM.

Consider `COc1cc(C(F)(F)F)c(OC)cc1CCN`, for which the values for the K aff in test [1] and in test [2] were 165 nM and 32 nM, respectively.

For the compound `COc1cc(CC(C)N)c(OC)cc1I` (stereo unspecified), the K aff in test [1] amounted to 119 nM; in test [2], 43 nM.
